Measurements taken from ChEMBL document CHEMBL1275591, “Cellular pharmacodynamics of the novel biaryloxazolidinone radezolid: studies with infected phagocytic and nonphagocytic cells, using Staphylococcus aureus, Staphylococcus epidermidis, Listeria monocytogenes, and Legionella pneumophila” (Antimicrob Agents Chemother, 2010).
Values after ≈ are worked out from the molar mass of the structure shown.

Tests used:
Staphylococcus aureus [1] = test: Antimicrobial activity against methicillin-susceptible Staphylococcus aureus SA040 after 24 hrs; type: functional; details: SA040, 24 h
Staphylococcus aureus [2] = test: Antimicrobial activity against community acquired methicillin-resistant Staphylococcus aureus NRS192 after 24 hrs; type: functional; details: NRS192, 24 h
Staphylococcus aureus [3] = test: Antimicrobial activity against community acquired methicillin-resistant Staphylococcus aureus NRS384 after 24 hrs; type: functional; details: NRS384, 24 h
Staphylococcus aureus [4] = test: Antimicrobial activity against methicillin-resistant, vancomycin intermediate Staphylococcus aureus NRS52 after 24 hrs; type: functional; details: NRS52, 24 h
Staphylococcus aureus [5] = test: Antimicrobial activity against hospital acquired methicillin-resistant, vancomycin resistant Staphylococcus aureus VRS2 after 24 hrs; type: functional; details: VRS2, 24 h
[6] = test system: Staphylococcus epidermidis; test: Antimicrobial activity against Staphylococcus epidermidis infected in THP1 cells after 24 hrs; type: functional, organism-based; details: THP-1, 24 h
How it was run: (§1)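 Bacteria were phagocytosed by human THP-1 macrophage-like cells, then exposed to a range of drug concentrations for a fixed time: 24 h for S. aureus, S. epidermidis and L. monocytogenes, 48 h for L. pneumophila. Change in CFU versus the initial inoculum was fitted with a sigmoidal curve to give Emin, Emax (relative maximal efficacy), EC50 and static concentration (Cs).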

Staphylococcus aureus [7] = test: Antimicrobial activity against linezolid-susceptible Staphylococcus aureus NRS18 infected in THP1 cells assessed as log reduction in bacterial count after 24 hrs; type: functional, THP-1; how it was run: as §1
Staphylococcus aureus [8] = test: Antimicrobial activity against linezolid-susceptible Staphylococcus aureus NRS384 infected in THP1 cells after 24 hrs; type: functional, organism-based; details: NRS384, THP-1, 24 h; how it was run: as §1
Staphylococcus aureus [9] = test: Antimicrobial activity against linezolid-resistant Staphylococcus aureus SA238L infected in THP1 cells after 24 hrs; type: functional, organism-based; details: THP-1, 24 h; how it was run: as §1
Staphylococcus aureus [10] = test: Bacteriostatic activity against linezolid-resistant Staphylococcus aureus SA040L infected in THP1 cells after 24 hrs; type: functional, THP-1
How it was run: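 Human THP-1 myelomonocytic (macrophage-like) cells infected with S. aureus, then exposed 24 h to a range of antibiotic concentrations. CFU change was measured against the initial inoculum. A sigmoidal dose-response curve was fitted to give Emin, Emax and EC50, and the apparent static concentration (Cs) was taken from the fit.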

Staphylococcus aureus [11] = test: Antimicrobial activity against linezolid-resistant Staphylococcus aureus SA238L infected in HUVEC cells assessed as log reduction in bacterial count after 24 hrs; type: functional
How it was run: (§2)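 S. aureus was internalized by adherent nonphagocytic cells: Calu-3, HUVEC, keratinocytes on collagen-coated wells, osteoblasts, or rat embryo fibroblasts. Inoculum was 5 × 10^7 to 1 × 10^8 bacteria/ml with 2 h phagocytosis (HUVEC: 2 × 10^6/ml, 1 h). Cells were then exposed to graded drug concentrations for 24 h. CFU change versus the original inoculum was fitted sigmoidally for Emax and Cs.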

Staphylococcus aureus [12] = test: Bacteriostatic activity against linezolid-resistant Staphylococcus aureus SA238L infected in Calu-3 cells after 24 hrs; type: functional
How it was run: (§3)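 Adherent nonphagocytic cells were infected at 5 × 10^7 to 1 × 10^8 bacteria/ml with 2 h phagocytosis. Cells used: Calu-3 bronchial epithelium grown in uncoated flasks, neonatal foreskin keratinocytes on collagen-coated wells, primary human osteoblasts, and primary rat embryo fibroblasts. Antibiotic was then given over a concentration range for 24 h. Cs came from a sigmoidal fit of CFU change.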

Staphylococcus aureus [13] = test: Antimicrobial activity against linezolid-resistant Staphylococcus aureus SA238L infected in human osteoblasts cells assessed as log reduction in bacterial count after 24 hrs; type: functional; how it was run: as §2
Staphylococcus aureus [14] = test: Antimicrobial activity against linezolid-resistant Staphylococcus aureus SA238L infected in rat fibroblast cells assessed as log reduction in bacterial count after 24 hrs; type: functional; how it was run: as §2
Staphylococcus aureus [15] = test: Bacteriostatic activity against linezolid-susceptible Staphylococcus aureus SA238 infected in rat fibroblast cells after 24 hrs; type: functional; how it was run: as §3
HUVEC = test: Ratio of drug level for cellular to extracellular region of Staphylococcus aureus infected HUVEC cells at 4 mg/liter after 24 hrs; type: ADME, cell-based; details: human
How it was run: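 Cells were exposed to [14C]radezolid for 2 or 24 h. Cell-associated drug in lysates was measured by liquid scintillation counting (detection limit 0.003 mg/liter; linear 0.01–0.78 mg/liter). Content was normalised to cell protein (Lowry). It was converted to apparent cellular concentration at 5 μl per mg protein and expressed relative to the extracellular concentration.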

CC(=O)NC[C@H]1CN(c2ccc(-c3ccc(CNCc4cnn[nH]4)cc3)c(F)c2)C(=O)O1 [RADEZOLID]
MIC (Staphylococcus aureus [1]): 1 µg/mL (≈ 2.28 µM) | MIC (Staphylococcus aureus [2]): 0.5 µg/mL (≈ 1.14 µM) | MIC (Staphylococcus aureus [3]): 0.5 µg/mL (≈ 1.14 µM) | MIC (Staphylococcus aureus [4]): 2 µg/mL (≈ 4.56 µM) | MIC (Staphylococcus aureus [5]): 2 µg/mL (≈ 4.56 µM) | EC50 [6]: 1.51 µg/mL (≈ 3.44 µM) | log10cfu (Staphylococcus aureus [7]): -1 | EC50 (Staphylococcus aureus [8]): 0.07 µg/mL (≈ 0.16 µM) | EC50 (Staphylococcus aureus [9]): 0.29 µg/mL (≈ 0.661 µM) | Activity (Staphylococcus aureus [10]): 0.56 mg/L | log10cfu (Staphylococcus aureus [11]): 0.6 | Activity (Staphylococcus aureus [12]): 0.6 mg/L | log10cfu (Staphylococcus aureus [13]): 0.6 | log10cfu (Staphylococcus aureus [14]): 0.6 | Activity (Staphylococcus aureus [15]): 0.6 mg/L | Ratio (HUVEC): 10.5
